Experimental data from ChEMBL document CHEMBL3272112, “Cycloalkanones. 8. Hypocholesterolemic activity of long-chain ketones related to pentadecanone” (J Med Chem, 1976).

What was measured:
Rattus norvegicus [1] = assay: Toxicity in Sprague-Dawley rat assessed as atrophy of testis at 10 mg/kg/day administered for 16 days measured on day 16 post last dose; assay type: organism-based; conditions: in vivo, 384 h
Rattus norvegicus [2] = assay: Hypocholesterolemic activity in Sprague-Dawley rat assessed as serum cholesterol level at 50 mg/kg/day, po administered via intubation measured on day 10 by Liebermann-Burchard method relative to control; assay type: functional
Summary of the method: (§1)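 Male Sprague-Dawley rats given compound homogenized in 1% CMC once daily at 11:00 a.m. by oral intubation needle (0.2 cc), doses calculated on weekly body weights; tail-vein blood drawn 24 h after last dose; nonhemolyzed serum (30 μ) assayed by modified Liebermann-Burchard method; N = 8; % of control, mean ± SD; Student's t test.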

Rattus norvegicus [3] = assay: Toxicity in Sprague-Dawley rat assessed as increase in epididymis and vas deferens weight at 10 mg/kg/day administered for 16 days measured on day 16 post last dose relative to total body weight (reference value: 0.22 +/- 0.04%); assay type: organism-based; conditions: in vivo, 384 h
Rattus norvegicus [4] = assay: Hypocholesterolemic activity in Sprague-Dawley rat assessed as serum cholesterol level at 1 mg/kg/day, po administered via intubation measured on day 16 by Liebermann-Burchard method relative to control; assay type: functional; summary of the method: as §1
Rattus norvegicus [5] = assay: Toxicity in Sprague-Dawley rat assessed as change in kidney weight at 10 mg/kg/day administered for 16 days measured on day 16 post last dose relative to total body weight (reference value: 0.91 +/- 0.10%); assay type: organism-based; conditions: in vivo, 384 h
Rattus norvegicus [6] = assay: Hypocholesterolemic activity in Sprague-Dawley rat assessed as serum cholesterol level at 10 mg/kg/day, po administered via intubation measured on day 10 by Liebermann-Burchard method relative to control; assay type: functional; summary of the method: as §1
Rattus norvegicus [7] = organism: Rattus norvegicus; assay: Disruption of rat liver cell membrane assessed as unlysed cells at 25 mg per gram of tissue measured at 1 hr (reference value: 90 +/- 4%); assay type: functional
Summary of the method: (§2)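 Rat liver 10% homogenate in 0.25 M sucrose + 0.001 M EDTA, pH 7.2, incubated at 37°C with Hanke's buffer pH 7.2 and drug suspended in 1% CMC (dose as mg drug per g wet liver); turbidity read as absorbance at 660 nm over 0–4 hr, falling absorbance taken as lysis; expressed as % unlysed cells; vehicle 1% CMC control.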

Rattus norvegicus [8] = assay: Toxicity in Sprague-Dawley rat assessed as effect on protein level in liver at 10 mg/kg/day measured after 16 days (reference value: 100 +/- 5%); assay type: organism-based; conditions: in vivo, 384 h
Rattus norvegicus [9] = assay: Toxicity in Sprague-Dawley rat assessed as food intake at 50 mg/kg/day measured after 1 week (reference value: 20.9 +/- 4.9 g/day); assay type: organism-based; conditions: in vivo, 168 h
Rattus norvegicus [10] = assay: Effect on serum triglyceride level in Sprague-Dawley rat at 10 mg/kg/day measured on day 16 (reference value: 100 +/- 21%); assay type: functional
[11] = Toxicity in CF1 mouse; assay type: organism-based; conditions: in vivo
Summary of the method: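 Male CF1 mice; acute lethality measured and LD50 calculated by the Litchfield and Wilcoxon method.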

Rattus norvegicus [12] = organism: Rattus norvegicus; assay: Disruption of rat liver cell membrane assessed as unlysed cells at 25 mg per gram of tissue measured at 2 hrs (reference value: 77 +/- 8%); assay type: functional; summary of the method: as §2
Rattus norvegicus [13] = assay: Toxicity in Sprague-Dawley rat assessed as increase in testes weight at 10 mg/kg/day administered for 16 days measured on day 16 post last dose relative to total body weight (reference value: 1.09 +/- 0.01%); assay type: organism-based, Testis; conditions: in vivo, 384 h
Rattus norvegicus [14] = organism: Rattus norvegicus; assay: Disruption of rat liver cell membrane assessed as unlysed cells at 10 mg per gram of tissue measured at 15 mins (reference value: 91 +/- 6%); assay type: functional; summary of the method: as §2
Rattus norvegicus [15] = organism: Rattus norvegicus; assay: Disruption of rat liver cell membrane assessed as unlysed cells at 25 mg per gram of tissue measured at 4 hrs (reference value: 17 +/- 4%); assay type: functional; summary of the method: as §2
Rattus norvegicus [16] = assay: Hypocholesterolemic activity in Sprague-Dawley rat assessed as serum cholesterol level at 20 mg/kg/day, po administered via intubation measured on day 16 by Liebermann-Burchard method relative to control; assay type: functional; summary of the method: as §1
Rattus norvegicus [17] = organism: Rattus norvegicus; assay: Disruption of rat liver cell membrane assessed as unlysed cells at 5 mg per gram of tissue measured at 30 mins (reference value: 93 +/- 7%); assay type: functional; summary of the method: as §2
Rattus norvegicus [18] = assay: Toxicity in Sprague-Dawley rat assessed as food intake at 5 mg/kg/day measured after 1 week (reference value: 20.9 +/- 4.9 g/day); assay type: organism-based; conditions: in vivo, 168 h
Rattus norvegicus [19] = organism: Rattus norvegicus; assay: Disruption of rat liver lysosomal membrane assessed as free acid phosphatase activity at 5 mg per gram of tissue measured after 1 hr (reference value: 100 +/- 16%); assay type: functional, tissue-based
Summary of the method: (§3)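 10% rat liver homogenate incubated with Hanke's buffer pH 7.2 and drug suspension in 1% CMC in a shaker at 37°C; aliquot removed after 1 hr and percent free (unbound) acid phosphatase activity determined as an index of lysosomal membrane rupture.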

Rattus norvegicus [20] = assay: Hypocholesterolemic activity in Sprague-Dawley rat assessed as serum cholesterol level at 1 mg/kg/day, po administered via intubation measured on day 10 by Liebermann-Burchard method relative to control; assay type: functional; summary of the method: as §1
Rattus norvegicus [21] = assay: Toxicity in Sprague-Dawley rat assessed as increase in liver weight at 10 mg/kg/day administered for 16 days measured on day 16 post last dose relative to total body weight (reference value: 4.35 +/- 0.39%); assay type: organism-based; conditions: in vivo, 384 h
Rattus norvegicus [22] = assay: Toxicity in Sprague-Dawley rat assessed as increase in body weight at 10 mg/kg/day measured on day 16 (reference value: 195 +/- 16%); assay type: organism-based; conditions: in vivo
Rattus norvegicus [23] = organism: Rattus norvegicus; assay: Disruption of rat liver cell membrane assessed as unlysed cells at 5 mg per gram of tissue measured at 2 hrs (reference value: 77 +/- 8%); assay type: functional; summary of the method: as §2
Rattus norvegicus [24] = organism: Rattus norvegicus; assay: Disruption of rat liver cell membrane assessed as unlysed cells at 10 mg per gram of tissue measured at 4 hrs (reference value: 17 +/- 4%); assay type: functional; summary of the method: as §2
Rattus norvegicus [25] = organism: Rattus norvegicus; assay: Disruption of rat liver cell membrane assessed as unlysed cells at 10 mg per gram of tissue measured at 1 hr (reference value: 90 +/- 4%); assay type: functional; summary of the method: as §2
Rattus norvegicus [26] = assay: Hypocholesterolemic activity in Sprague-Dawley rat assessed as serum cholesterol level at 50 mg/kg/day, po administered via intubation measured on day 16 by Liebermann-Burchard method relative to control; assay type: functional; summary of the method: as §1
Rattus norvegicus [27] = assay: Toxicity in Sprague-Dawley rat assessed as food intake at 5 mg/kg/day measured after 2 weeks (reference value: 24.8 +/- 1.1 g/day); assay type: organism-based; conditions: in vivo, 336 h
Rattus norvegicus [28] = assay: Hypocholesterolemic activity in Sprague-Dawley rat assessed as serum cholesterol level at 50 mg/kg/day, po administered via intubation measured on day 4 by Liebermann-Burchard method relative to control; assay type: functional; summary of the method: as §1
Rattus norvegicus [29] = assay: Toxicity in Sprague-Dawley rat assessed as effect on DNA level in liver at 10 mg/kg/day measured after 16 days (reference value: 100 +/- 2%); assay type: organism-based; conditions: in vivo, 384 h
Rattus norvegicus [30] = organism: Rattus norvegicus; assay: Disruption of rat liver cell membrane assessed as unlysed cells at 25 mg per gram of tissue measured at 15 mins (reference value: 91 +/- 6%); assay type: functional; summary of the method: as §2
Rattus norvegicus [31] = organism: Rattus norvegicus; assay: Disruption of rat liver lysosomal membrane assessed as free acid phosphatase activity at 25 mg per gram of tissue measured after 1 hr (reference value: 100 +/- 16%); assay type: functional, tissue-based; summary of the method: as §3
Rattus norvegicus [32] = organism: Rattus norvegicus; assay: Disruption of rat liver cell membrane assessed as unlysed cells at 10 mg per gram of tissue measured at 2 hrs (reference value: 77 +/- 8%); assay type: functional; summary of the method: as §2
Rattus norvegicus [33] = assay: Hypocholesterolemic activity in Sprague-Dawley rat assessed as serum cholesterol level at 5 mg/kg/day, po administered via intubation measured on day 4 by Liebermann-Burchard method relative to control; assay type: functional; summary of the method: as §1

Question: With `CCCCCCCCCCCCCCC(C)=O` as the compound, how does the Activity (Rattus norvegicus [1]) read?
Answer: The Activity was “Non-toxic”.

Question: And the Activity (Rattus norvegicus [2])?
Answer: The Activity was 74%.

Question: And the Activity (Rattus norvegicus [3])?
Answer: Its Activity is 0.24%.

Question: And the Activity (Rattus norvegicus [4])?
Answer: Its Activity is 71%.

Question: What about the Activity (Rattus norvegicus [5]) of the same compound?
Answer: The Activity was 0.86%.

Question: And the Activity (Rattus norvegicus [6])?
Answer: Its Activity is 72%.

Question: And the Activity (Rattus norvegicus [7])?
Answer: The Activity was 92%.

Question: And the Activity (Rattus norvegicus [8])?
Answer: Its Activity is 107%.

Question: And the Activity (Rattus norvegicus [9])?
Answer: Its Activity is 22.5 g/day.

Question: What about the Activity (Rattus norvegicus [10]) of the same compound?
Answer: The Activity was 120%.

Question: And the LD50 [11]?
Answer: Its LD50 is 1750 mg/kg.

Question: And the Activity (Rattus norvegicus [12])?
Answer: The Activity was 85%.

Question: What about the Activity (Rattus norvegicus [13]) of the same compound?
Answer: The Activity was 1.13%.

Question: And the Activity (Rattus norvegicus [14])?
Answer: Its Activity is 96%.

Question: And the Activity (Rattus norvegicus [15])?
Answer: Its Activity is 18%.

Question: And the Activity (Rattus norvegicus [16])?
Answer: The Activity was 69%.

Question: And the Activity (Rattus norvegicus [17])?
Answer: The Activity was 93%.

Question: And the Activity (Rattus norvegicus [18])?
Answer: The Activity was 21.8 g/day.

Question: And the Activity (Rattus norvegicus [19])?
Answer: Its Activity is 85%.

Question: What about the Activity (Rattus norvegicus [20]) of the same compound?
Answer: The Activity was 80%.

Question: What about the Activity (Rattus norvegicus [21]) of the same compound?
Answer: Its Activity is 4.39%.

Question: And the Activity (Rattus norvegicus [22])?
Answer: The Activity was 228%.

Question: What about the Activity (Rattus norvegicus [23]) of the same compound?
Answer: Its Activity is 83%.

Question: And the Activity (Rattus norvegicus [24])?
Answer: Its Activity is 19%.

Question: And the Activity (Rattus norvegicus [25])?
Answer: Its Activity is 92%.

Question: What about the Activity (Rattus norvegicus [26]) of the same compound?
Answer: Its Activity is 68%.

Question: What about the Activity (Rattus norvegicus [27]) of the same compound?
Answer: The Activity was 26.3 g/day.

Question: And the Activity (Rattus norvegicus [28])?
Answer: Its Activity is 75%.

Question: And the Activity (Rattus norvegicus [29])?
Answer: The Activity was 114%.

Question: What about the Activity (Rattus norvegicus [30]) of the same compound?
Answer: The Activity was 97%.

Question: What about the Activity (Rattus norvegicus [31]) of the same compound?
Answer: Its Activity is 116%.

Question: And the Activity (Rattus norvegicus [32])?
Answer: Its Activity is 77%.

Question: And the Activity (Rattus norvegicus [33])?
Answer: The Activity was 74%.
